Measured values reported in BindingDB's records for doi:10.1021/jm010408m (University of Missouri-Columbia, 2002).

Biological target: Melanocyte-stimulating hormone receptor (Mus musculus, UniProt Q01727)
Experiment: In vitro binding affinity for the melanoma receptor was determined in the murine melanoma B16/F1 cell line
Method in brief: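 Competitive displacement on B16/F1 cells seeded at 0.2 million/well and attached overnight. They were rinsed twice with PBS/0.2% BSA and lysed in 1.0 M NaOH. Cell-bound radioactivity was counted and IC50 fitted.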

Melanocyte-stimulating hormone receptor, sequence (Q01727 whole entry): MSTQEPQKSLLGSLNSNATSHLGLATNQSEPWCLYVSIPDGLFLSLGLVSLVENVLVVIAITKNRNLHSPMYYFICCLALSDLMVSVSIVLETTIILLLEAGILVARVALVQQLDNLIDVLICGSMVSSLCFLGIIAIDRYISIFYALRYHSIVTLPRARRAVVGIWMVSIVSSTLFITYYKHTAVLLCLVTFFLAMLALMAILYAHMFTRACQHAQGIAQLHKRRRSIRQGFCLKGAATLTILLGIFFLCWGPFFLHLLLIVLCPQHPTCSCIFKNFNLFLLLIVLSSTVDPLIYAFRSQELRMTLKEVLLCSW

Row | Structure (SMILES) | IC50 [nM]
1 | CC(C)C(NC(=O)C1CCCN1C(=O)C(CCCNC(=N)N)NC(=O)C1NC(=O)C(Cc2c[nH]c3ccccc23)NC(=O)C(CCCNC(=N)N)NC(=O)[C@H](Cc2ccccc2)NC(=O)C(Cc2cnc[nH]2)NC(=O)C(CCC(=O)O)NC(=O)C2[S][ReH]3([OH])([S]1)[S]C(NC(=O)CN1CCN(CC(=O)O)CCN(CC(=O)O)CCN(CC(=O)O)CC1)C(=O)[N]23)C(N)=O (stereo partly drawn) [DOTA-ReCCEHdFRWCRPV-NH2] | 2.1
2 | CC(=O)NC(CCCCNC(=O)CN1CCN(CC(=O)O)CCN(CC(=O)O)CCN(CC(=O)O)CC1)C(=O)NC1[S][ReH]23([OH])[S]C(C(=O)NC(CCCCNC(=O)OCc4ccccc4)C(=O)N4CCCC4C(=O)NC(C(N)=O)C(C)C)NC(=O)C(Cc4c[nH]c5ccccc45)NC(=O)C(CCCNC(=N)N)NC(=O)[C@H](Cc4ccccc4)NC(=O)C(Cc4cnc[nH]4)NC(=O)C(CCC(=O)O)NC(=O)C([S]2)[N]3C1=O (stereo partly drawn) [Ac-Lys(DOTA)-ReCCEHdFRWCKPV-NH2] | 3.3
3 | CC(C)C(NC(=O)C1CCCN1C(=O)C(CCCCN)NC(=O)C1NC(=O)C(Cc2c[nH]c3ccccc23)NC(=O)C(CCCNC(=N)N)NC(=O)[C@H](Cc2ccccc2)NC(=O)C(Cc2cnc[nH]2)NC(=O)C(CCC(=O)O)NC(=O)C2[S][ReH]3([OH])([S]1)[S]C(NC(=O)CN1CCN(CC(=O)O)CCN(CC(=O)O)CCN(CC(=O)O)CC1)C(=O)[N]23)C(N)=O (stereo partly drawn) [DOTA-ReCCEHdFRWCKPV-NH2] | 1.2
